Test results: ChEMBL document CHEMBL1127799, “Derivatives of a novel cyclopeptolide. 1. Synthesis, antifungal activity, and structure-activity relationships” (1994)
≈ marks a conversion by molar mass, not a printed value.

Tests used:
Assay type in all cases: functional
[1] = tested on: Candida albicans; assay: Tested for minimum subinhibitory concentration against Candida albicans 88 (Candida albicans) at pH 4.5.
In short: (§1)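 Malt extract broth microdilution at initial pH 4.5, 1×10^3 CFU/0.2 mL well, final compound 0.05–100 μg/mL diluted from DMSO/Tween 80 stocks. Incubation was 48 h at 30 °C with macroscopic reading. MSIC was the lowest concentration causing visible growth inhibition in at least two of three triplicates.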

[2] = tested on: Candida albicans; assay: Tested for minimum subinhibitory concentration against Candida albicans 26 (Candida albicans) at pH 4.5.; in short: as §1
[3] = tested on: Candida albicans; assay: Tested for minimum subinhibitory concentration against Candida albicans 3 (Candida albicans) at pH 4.5.; in short: as §1
[4] = tested on: Candida albicans; assay: Tested for minimum inhibitory concentration against Candida albicans 124 (Candida albicans) at pH 4.5.
In short: (§2)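 Broth microdilution in malt extract broth, initial pH 4.5 or 6.5, with 1×10^3 CFU per 0.2 mL well of thawed stored cultures. Compound stocks were made in 5% DMSO/0.2% Tween 80 and diluted to final 0.05–100 μg/mL. Plates were incubated 48 h at 30 °C and read macroscopically. MIC was the lowest concentration with no detectable growth. Vehicle-only wells served as controls.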

[5] = tested on: Candida albicans; assay: Tested for minimum inhibitory concentration against Candida albicans 124 (Candida albicans) at pH 6.5.
In short: (§3)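 Broth microdilution in malt extract broth, initial pH 6.5, 1×10^3 CFU per 0.2 mL well, from liquid-nitrogen-stored Sabouraud cultures. Compound from 0.08% stock in 5% DMSO/0.2% Tween 80, final 0.05–100 μg/mL. Visual reading after 48 h at 30 °C. MIC = lowest concentration with no detectable growth. Vehicle-only negative controls.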

[6] = tested on: Candida albicans; assay: Tested for minimum inhibitory concentration against Candida albicans 26 (Candida albicans) at pH 6.5.; in short: as §3
[7] = tested on: Candida albicans; assay: Tested for minimum inhibitory concentration against Candida albicans 3 (Candida albicans) at pH 4.5.; in short: as §2
[8] = tested on: Candida albicans; assay: Tested for minimum inhibitory concentration against Candida albicans 9 (Candida albicans) at pH 4.5.; in short: as §2
[9] = tested on: Candida albicans; assay: Tested for minimum inhibitory concentration against Candida albicans 9 (Candida albicans) at pH 6.5.; in short: as §3
[10] = tested on: Candida albicans; assay: Tested for minimum inhibitory concentration against Candida albicans 90 (Candida albicans) at pH 6.5.; in short: as §3
[11] = tested on: Candida albicans; assay: Tested for minimum inhibitory concentration against Candida albicans 124 (Candida albicans) at pH of 4.5.; in short: as §2
[12] = tested on: Candida albicans; assay: Tested for minimum subinhibitory concentration against Candida albicans 124 (Candida albicans) at pH 4.5.; in short: as §1
[13] = tested on: Candida albicans; assay: Tested for minimum subinhibitory concentration against Candida albicans 124 (Candida albicans) at pH 6.5.
In short: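 Malt extract broth microdilution, initial pH 6.5, inoculum 1×10^3 CFU per 0.2 mL well. Compound diluted from 0.08% stock (5% DMSO/0.2% Tween 80) to final 0.05–100 μg/mL. Macroscopic reading after 48 h, 30 °C. MSIC = lowest concentration giving visible growth inhibition in at least two of three triplicates. Vehicle-only negative controls.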

[14] = tested on: Pichia kudriavzevii; assay: Tested for minimum inhibitory concentration against Candida krusei 132 (C.k) at pH 6.5.; in short: as §3
[15] = tested on: Pichia kudriavzevii; assay: Tested for minimum inhibitory concentration against Candida krusei 132 (C.k) at pH of 6.5.; in short: as §2
[16] = tested on: Candida tropicalis; assay: Tested for minimum inhibitory concentration against Candida tropicalis 43 (C.t) at pH 6.5.; in short: as §3
[17] = tested on: Candida tropicalis; assay: Tested for minimum inhibitory concentration against Candida tropicalis 43 (C.t) at pH of 4.5.; in short: as §2
[18] = tested on: Candida tropicalis; assay: Tested for minimum subinhibitory concentration against Candida tropicalis 43 (C.t) at pH 4.5.; in short: as §1
[19] = tested on: Mus musculus; assay: Tested for efficacy of compound in experimental systemic candidosis (mouse) after intraperitoneal treatment at dosage of 8 *100 mg kg e-1
In short: (§4)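 Mice (female NMRI, 18–20 g; 10 per group) infected by tail-vein injection of 10⁶ CFU C. albicans no. 124. Compound was given intraperitoneally twice daily on 4 consecutive days, starting 2 h before inoculation. Efficacy was scored as survival rate up to day 9 after infection.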

[20] = species on record: Mus musculus; assay: Tested for efficacy of compound in experimental systemic candidosis (mouse) after oral treatment at dosage of 8 *100 mg kg e-1
In short: (§5)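 Systemic candidiasis: female NMRI mice (18–20 g), 10 per group, infected by intravenous injection of 10⁶ CFU C. albicans no. 124 via lateral tail vein. Oral dosing twice daily on 4 consecutive days, starting 2 h before inoculation. Efficacy taken as survival rate up to day 9 after infection.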

[21] = species on record: Mus musculus; assay: Tested for efficacy of compound in experimental systemic candidosis (mouse) after oral treatment at dosage of 8 *200 mg kg e-1; in short: as §5
[22] = tested on: Rattus norvegicus; assay: Tested for efficacy of compound in experimental vaginal candidosis (rat) after intraperitoneal treatment at dosage of 2x 50 mg kg e-1
In short: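 Female Wistar rats (~150 g; 10 per group) were hormonally conditioned and infected intravaginally with 3.5×10^4 CFU C. albicans no. 124 in 50 μL broth. Intraperitoneal dosing was given twice, 2 h before and 18 h after infection. Swabs taken one day after the last dose were plated on streptomycin Sabouraud agar (48 h, 37 °C). Cure meant failed reisolation.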

[23] = species on record: Rattus norvegicus; assay: Tested for efficacy of compound in experimental vaginal candidosis (rat) after oral treatment at dosage of 2x 300 mg kg e-1
In short: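 Hormonally conditioned female Wistar rats (~150 g), 10 per group, given intravaginal C. albicans no. 124, 3.5×10^4 CFU in 50 μL Sabouraud's glucose broth. Oral dosing twice, 2 h before and 18 h after infection. Vaginal swabs plated on Sabouraud's glucose agar with streptomycin (0.1 mg/mL), 48 h at 37 °C. Cured when C. albicans not reisolated.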

[24] = species on record: Rattus norvegicus; assay: Tested for efficacy of compound in experimental vaginal candidosis (rat) after tropical treatment at dosage of 9x 0.1% drug concentration
In short: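 Female Wistar rats (~150 g, hormonally conditioned, 10 per group) infected intravaginally with 3.5×10^4 CFU C. albicans no. 124 in 50 μL broth. Intravaginal gel, 0.2 mL, from 2 h post-inoculation, twice daily for 4 days (nine applications). Swabs plated one day after last treatment on Sabouraud's glucose agar with streptomycin, 48 h at 37 °C. Cure = no reisolation.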

[25] = species on record: Rattus norvegicus; assay: Tested for efficacy of compound in experimental vaginal candidosis (rat) after tropical treatment at dosage of 9x 1% drug concentration
In short: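 Hormonally conditioned female Wistar rats (~150 g; 10 per group) were infected intravaginally with 3.5×10^4 CFU C. albicans no. 124. Intravaginal gel (0.2 mL) started 2 h post-inoculation and was applied twice daily for 4 days, giving nine applications. Vaginal swabs taken one day after the last treatment were cultured on streptomycin Sabouraud agar at 37 °C for 48 h. Cure meant no reisolation.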

[26] = tested on: Meyerozyma guilliermondii; assay: Tested for minimum inhibitory concentration against Candida guilliermondii 80 (C.g) at pH 6.5.; in short: as §3
[27] = tested on: Candida albicans; assay: Tested for minimum inhibitory concentration against Candida albicans 4 (Candida albicans) at pH 6.5.; in short: as §3
[28] = tested on: Pichia kudriavzevii; assay: Tested for minimum subinhibitory concentration against Candida krusei 132 (C.k) at pH 4.5.; in short: as §1
[29] = tested on: Mus musculus; assay: Tested for efficacy of compound in experimental systemic candidosis (mouse) after intraperitoneal treatment at dosage of 8 *25 mg kg e-1; in short: as §4

Question: How did the MSIC [1] turn out when `CC[C@@H](C)[C@H]1C(=O)NCC(=O)N(C)[C@@H](C(C)C)C(=O)N[C@@H](Cc2ccc(OC)cc2)C(=O)O[C@H](C)C(=O)N2CCCC[C@H]2C(=O)N(C)[C@@H](C(C)C)C(=O)N[C@@H](C(C)C)C(=O)N(C)[C@@H](CC(=O)O)C(=O)N(C)[C@@H]([C@@H](C)CC)C(=O)N1C` was run?
Answer: 0.78 µg/mL

Question: What about the MSIC [2] of the same molecule?
Answer: 0.78 µg/mL

Question: What about the MSIC [3] of the same molecule?
Answer: 0.78 µg/mL

Question: And the MIC [4]?
Answer: 1.56 µg/mL (≈ 1.38 µM)

Question: And the MIC [5]?
Answer: 50 µg/mL (≈ 44.4 µM)

Question: And the MIC [6]?
Answer: > 100 µg/mL

Question: What about the MIC [7] of the same molecule?
Answer: 6.25 µg/mL (≈ 5.55 µM)

Question: And the MIC [8]?
Answer: 12.5 µg/mL (≈ 11.1 µM)

Question: What about the MIC [9] of the same molecule?
Answer: > 100 µg/mL

Question: What about the MIC [10] of the same molecule?
Answer: 100 µg/mL (≈ 88.8 µM)

Question: What about the MIC [11] of the same molecule?
Answer: 1.56 µg/mL (≈ 1.38 µM)

Question: And the MSIC [12]?
Answer: 0.4 µg/mL

Question: And the MSIC [13]?
Answer: 3.12 µg/mL

Question: And the MIC [14]?
Answer: > 100 µg/mL

Question: And the MIC [15]?
Answer: > 100 µg/mL

Question: And the MIC [16]?
Answer: 100 µg/mL (≈ 88.8 µM)

Question: What about the MIC [17] of the same molecule?
Answer: 1.56 µg/mL (≈ 1.38 µM)

Question: What about the MSIC [18] of the same molecule?
Answer: 0.8 µg/mL

Question: And the Efficacy [19]?
Answer: 100%

Question: What about the Efficacy [20] of the same molecule?
Answer: 40%

Question: And the Efficacy [21]?
Answer: 90%

Question: What about the Efficacy [22] of the same molecule?
Answer: 0%

Question: What about the Efficacy [23] of the same molecule?
Answer: 56%

Question: And the Efficacy [24]?
Answer: 78%

Question: What about the Efficacy [25] of the same molecule?
Answer: 100%

Question: And the MIC [26]?
Answer: > 100 µg/mL

Question: What about the MIC [27] of the same molecule?
Answer: 100 µg/mL (≈ 88.8 µM)

Question: And the MSIC [28]?
Answer: 1.56 µg/mL

Question: What about the Efficacy [29] of the same molecule?
Answer: 20%
